{
  "source": "ChEMBL document CHEMBL4613279",
  "about": "“Synthesis, Cytotoxicity Evaluation, and Computational Insights of Novel 1,4-Diazepane-Based Sigma Ligands” (ACS Med Chem Lett, 2020)",
  "key": {"[1]": {"assay": "Antioxidant activity in pH 7.4 PBS assessed as H2O2 radical scavenging activity", "assay_type": "functional"}, "[2]": {"assay": "Antioxidant activity assessed as ABTS radical scavenging activity incubated for 40 mins", "assay_type": "functional"}, "[3]": {"molecular_target": "Sigma non-opioid intracellular receptor 1 (Cavia porcellus, UniProt Q60492)", "sequence (Q60492 whole entry)": "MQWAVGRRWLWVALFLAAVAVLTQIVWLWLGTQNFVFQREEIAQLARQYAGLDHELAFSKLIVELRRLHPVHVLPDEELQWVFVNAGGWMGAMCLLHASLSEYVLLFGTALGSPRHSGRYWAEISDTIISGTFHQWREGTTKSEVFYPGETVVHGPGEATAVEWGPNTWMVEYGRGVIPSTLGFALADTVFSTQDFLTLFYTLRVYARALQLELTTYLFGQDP", "assay": "Displacement of [3H]-(+)pentazocine from sigma-1 receptor in guinea pig brain membranes after 120 mins by scintillation counting method", "assay_type": "cell membranes, Membrane"}, "[4]": {"molecular_target": "T1, Sigma intracellular receptor 2 (Rattus norvegicus, UniProt Q5U3Y7)", "T1 sequence (Q5U3Y7 whole entry)": "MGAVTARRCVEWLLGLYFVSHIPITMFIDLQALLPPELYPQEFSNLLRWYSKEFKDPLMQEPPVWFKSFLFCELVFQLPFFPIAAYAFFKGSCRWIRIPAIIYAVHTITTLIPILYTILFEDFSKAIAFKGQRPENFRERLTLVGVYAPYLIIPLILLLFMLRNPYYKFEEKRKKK", "assay": "Displacement of [3H]-Di-o-tolylguanidine from sigma-2 receptor in rat liver membranes after 120 mins by scintillation counting method", "assay_type": "cell membranes, Membrane"}, "[5]": {"molecular_target": "Glutamate receptor ionotropic, NMDA 2B (Homo sapiens, UniProt Q05586+Q13224)", "sequence (Q13224 whole entry, one chain of several)": "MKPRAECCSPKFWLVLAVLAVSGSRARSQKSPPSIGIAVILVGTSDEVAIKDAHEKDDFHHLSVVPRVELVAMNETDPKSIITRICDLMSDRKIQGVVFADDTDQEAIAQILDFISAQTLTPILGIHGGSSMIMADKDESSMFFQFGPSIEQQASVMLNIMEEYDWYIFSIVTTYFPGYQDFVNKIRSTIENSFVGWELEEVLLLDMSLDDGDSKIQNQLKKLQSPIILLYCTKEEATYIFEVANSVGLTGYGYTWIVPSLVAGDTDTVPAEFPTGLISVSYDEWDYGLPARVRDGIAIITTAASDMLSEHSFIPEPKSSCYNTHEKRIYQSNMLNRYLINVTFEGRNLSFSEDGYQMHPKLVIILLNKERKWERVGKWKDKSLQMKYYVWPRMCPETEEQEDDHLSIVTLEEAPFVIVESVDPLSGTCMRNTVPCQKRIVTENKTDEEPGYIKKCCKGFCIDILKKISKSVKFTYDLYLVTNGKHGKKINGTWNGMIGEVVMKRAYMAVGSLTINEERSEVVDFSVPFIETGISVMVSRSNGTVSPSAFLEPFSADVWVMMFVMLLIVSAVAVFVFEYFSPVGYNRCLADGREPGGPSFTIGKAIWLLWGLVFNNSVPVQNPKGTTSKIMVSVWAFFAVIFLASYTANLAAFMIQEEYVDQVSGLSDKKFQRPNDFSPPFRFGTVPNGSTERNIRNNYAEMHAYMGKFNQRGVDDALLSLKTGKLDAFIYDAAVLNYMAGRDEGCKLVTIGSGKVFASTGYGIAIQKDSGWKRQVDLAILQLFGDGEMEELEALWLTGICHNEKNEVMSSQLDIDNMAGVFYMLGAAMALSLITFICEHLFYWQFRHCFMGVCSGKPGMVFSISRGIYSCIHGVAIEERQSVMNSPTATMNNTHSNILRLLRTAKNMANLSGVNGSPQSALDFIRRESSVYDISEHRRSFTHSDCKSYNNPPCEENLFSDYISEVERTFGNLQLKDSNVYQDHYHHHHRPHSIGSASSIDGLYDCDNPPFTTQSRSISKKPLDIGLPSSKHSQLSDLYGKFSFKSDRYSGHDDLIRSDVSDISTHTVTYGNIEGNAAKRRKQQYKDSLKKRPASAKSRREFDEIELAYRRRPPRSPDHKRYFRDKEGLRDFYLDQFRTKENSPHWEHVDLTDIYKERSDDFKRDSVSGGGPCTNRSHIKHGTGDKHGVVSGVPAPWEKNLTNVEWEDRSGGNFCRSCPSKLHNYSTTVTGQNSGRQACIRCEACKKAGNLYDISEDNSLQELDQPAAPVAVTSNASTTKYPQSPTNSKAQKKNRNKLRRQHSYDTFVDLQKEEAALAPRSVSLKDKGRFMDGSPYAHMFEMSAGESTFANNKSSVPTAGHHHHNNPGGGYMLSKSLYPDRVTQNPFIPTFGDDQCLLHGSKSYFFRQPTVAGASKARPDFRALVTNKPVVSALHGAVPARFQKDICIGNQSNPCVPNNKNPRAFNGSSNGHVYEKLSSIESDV", "assay": "Displacement of [3H]ifenprodil from GluN2B (unknown origin) expressed in mouse L(tk-) cell membranes co-expressing GluN1a incubated for 120 mins by scintillation counting method"}, "[6]": {"assay": "Cytotoxicity against human PANC1 cells assessed as cell viability at 100 uM after 48 hrs by MTT assay relative to control", "assay_type": "cell-based", "settings": "PANC-1 cells, read-out: Activity", "outline": "(§1)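 Viability of human pancreatic carcinoma PANC1 and neuroblastoma SH-SY5Y cells, both chosen for high σ1R expression, measured by MTT assay across several test concentrations; viability expressed as percent.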"}, "[7]": {"molecular_target": "Glutamate receptor ionotropic, NMDA 2B (Homo sapiens) (UniProt Q13224)", "sequence (Q13224 27-1484 limits assumed)": "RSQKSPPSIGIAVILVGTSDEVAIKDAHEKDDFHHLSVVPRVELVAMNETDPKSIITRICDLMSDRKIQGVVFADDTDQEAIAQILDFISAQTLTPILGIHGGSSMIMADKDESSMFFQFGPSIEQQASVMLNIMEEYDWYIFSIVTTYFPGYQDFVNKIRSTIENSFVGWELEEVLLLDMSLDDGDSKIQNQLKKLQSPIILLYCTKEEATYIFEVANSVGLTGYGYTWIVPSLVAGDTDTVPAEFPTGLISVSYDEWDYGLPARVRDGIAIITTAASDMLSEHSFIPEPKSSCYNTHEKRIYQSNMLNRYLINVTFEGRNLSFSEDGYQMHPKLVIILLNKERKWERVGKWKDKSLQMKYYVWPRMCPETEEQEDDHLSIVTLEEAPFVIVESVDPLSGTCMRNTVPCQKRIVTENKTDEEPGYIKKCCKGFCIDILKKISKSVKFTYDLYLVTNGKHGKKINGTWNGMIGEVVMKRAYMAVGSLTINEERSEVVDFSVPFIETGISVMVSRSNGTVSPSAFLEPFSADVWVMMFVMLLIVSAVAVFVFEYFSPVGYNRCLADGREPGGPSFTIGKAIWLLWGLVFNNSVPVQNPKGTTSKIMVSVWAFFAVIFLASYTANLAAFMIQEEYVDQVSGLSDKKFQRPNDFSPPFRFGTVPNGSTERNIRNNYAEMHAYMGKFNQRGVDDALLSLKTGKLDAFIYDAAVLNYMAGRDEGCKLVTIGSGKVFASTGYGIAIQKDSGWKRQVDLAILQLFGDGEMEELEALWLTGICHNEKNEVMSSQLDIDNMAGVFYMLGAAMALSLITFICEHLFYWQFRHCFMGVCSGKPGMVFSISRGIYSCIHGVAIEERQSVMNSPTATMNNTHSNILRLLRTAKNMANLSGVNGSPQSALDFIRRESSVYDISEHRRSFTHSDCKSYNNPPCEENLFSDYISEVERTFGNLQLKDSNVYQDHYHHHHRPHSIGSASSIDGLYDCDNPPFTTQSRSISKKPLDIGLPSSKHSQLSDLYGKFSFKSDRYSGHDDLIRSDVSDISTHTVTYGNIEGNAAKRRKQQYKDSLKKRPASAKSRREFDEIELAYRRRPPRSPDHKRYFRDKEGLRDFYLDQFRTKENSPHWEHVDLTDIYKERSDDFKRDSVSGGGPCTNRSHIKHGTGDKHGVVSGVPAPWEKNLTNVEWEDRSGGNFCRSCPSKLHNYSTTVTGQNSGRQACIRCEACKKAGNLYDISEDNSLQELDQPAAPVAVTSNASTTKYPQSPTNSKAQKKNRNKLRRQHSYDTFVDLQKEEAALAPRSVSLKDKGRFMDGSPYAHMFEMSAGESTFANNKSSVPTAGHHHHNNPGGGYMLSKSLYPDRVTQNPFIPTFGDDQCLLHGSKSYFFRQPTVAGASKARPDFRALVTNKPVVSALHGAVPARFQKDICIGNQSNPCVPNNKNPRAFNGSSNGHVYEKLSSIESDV", "assay": "Displacement of [3H]ifenprodil from GluN2B (unknown origin) expressed in mouse L(tk-) cell membranes co-expressing GluN1a at 1 uM incubated for 120 mins by scintillation counting method relative to control"}, "[8]": {"molecular_target": "T2, Sigma intracellular receptor 2 (Rattus norvegicus) (UniProt Q5U3Y7)", "T2 sequence (whole entry)": "T1 sequence (Q5U3Y7 whole entry)", "assay": "Displacement of [3H]-Di-o-tolylguanidine from sigma-2 receptor in rat liver membranes at 1 uM after 120 mins by scintillation counting method relative to control", "assay_type": "cell membranes", "settings": "Membrane"}, "[9]": {"assay": "Cytotoxicity against human PANC1 cells assessed as cell viability at 50 uM after 48 hrs by MTT assay relative to control", "assay_type": "cell-based", "settings": "PANC-1 cells, read-out: Activity", "outline": "as §1"}, "[10]": {"assay": "Cytotoxicity against human SH-SY5Y cells assessed as cell viability at 50 uM after 48 hrs by MTT assay relative to control", "assay_type": "cell-based", "settings": "read-out: Activity", "outline": "as §1"}, "[11]": {"assay": "Cytotoxicity against human SH-SY5Y cells assessed as cell viability at 100 uM after 48 hrs by MTT assay relative to control", "assay_type": "cell-based", "settings": "read-out: Activity", "outline": "as §1"}, "[12]": {"tested_on": "SH-SY5Y", "assay": "Cytotoxicity against human SH-SY5Y cells at 12.5 to 100 uM after 48 hrs by MTT assay", "assay_type": "cell-based", "outline": "as §1"}, "[13]": {"tested_on": "PANC-1", "assay": "Cytotoxicity against human PANC1 cells at 12.5 to 100 uM after 48 hrs by MTT assay", "assay_type": "cell-based", "settings": "panc-1, 48 h", "outline": "as §1"}},
  "data": [
    {"molecule": "O=C(c1ccc2ccccc2n1)N1CCCN(Cc2ccccc2)CC1", "values": [
      {"measurement": "IC50", "setting": "[1]", "value": 20.35, "unit": "µg/mL"},
      {"measurement": "IC50", "setting": "[2]", "value": 14.26, "unit": "µg/mL"},
      {"measurement": "Ki", "setting": "[3]", "value": 19, "unit": "nM"},
      {"measurement": "Ki", "setting": "[4]", "value": 47, "unit": "nM"},
      {"measurement": "Ki", "setting": "[5]", "value": 1500, "unit": "nM"}
    ]},
    {"molecule": "Cc1ccc(CN2CCCN(C(=O)c3ccccc3)CC2)c(C)c1", "values": [
      {"measurement": "Ki", "setting": "[3]", "value": 849, "unit": "nM"},
      {"measurement": "Ki", "setting": "[4]", "value": 3900, "unit": "nM"},
      {"measurement": "Ki", "setting": "[5]", "value": 294, "unit": "nM"}
    ]},
    {"molecule": "Cc1ccc(CN2CCCN(C(=O)c3ccc4ccccc4n3)CC2)c(C)c1", "values": [
      {"measurement": "IC50", "setting": "[1]", "value": 17.44, "unit": "µg/mL"},
      {"measurement": "IC50", "setting": "[2]", "value": 9.43, "unit": "µg/mL"},
      {"measurement": "Ki", "setting": "[3]", "value": 29, "unit": "nM"},
      {"measurement": "Ki", "setting": "[4]", "value": 35, "unit": "nM"},
      {"measurement": "viability at 48 h, 100 µM", "setting": "[6]", "value": 51, "unit": "%"},
      {"measurement": "Ki", "setting": "[5]", "value": 108, "unit": "nM"}
    ]},
    {"molecule": "O=C(c1ccncc1)N1CCCN(Cc2ccccc2)CC1", "values": [
      {"measurement": "Ki", "setting": "[3]", "value": 267, "unit": "nM"},
      {"measurement": "inhibition", "setting": "[7]", "value": 0, "unit": "%"},
      {"measurement": "Ki", "setting": "[4]", "value": 495, "unit": "nM"}
    ]},
    {"molecule": "O=C(c1ccco1)N1CCCN(Cc2ccccc2)CC1", "values": [
      {"measurement": "Ki", "setting": "[3]", "value": 333, "unit": "nM"},
      {"measurement": "inhibition", "setting": "[7]", "value": 1, "unit": "%"},
      {"measurement": "Ki", "setting": "[4]", "value": 560, "unit": "nM"}
    ]},
    {"molecule": "O=C(c1ccccc1)N1CCCN(Cc2ccccc2)CC1", "values": [
      {"measurement": "Ki", "setting": "[3]", "value": 116, "unit": "nM"},
      {"measurement": "inhibition", "setting": "[7]", "value": 0, "unit": "%"},
      {"measurement": "inhibition", "setting": "[8]", "value": 0, "unit": "%"}
    ]},
    {"molecule": "O=C(c1cccs1)N1CCCN(Cc2ccccc2)CC1", "values": [
      {"measurement": "Ki", "setting": "[3]", "value": 147, "unit": "nM"},
      {"measurement": "inhibition", "setting": "[7]", "value": 0, "unit": "%"},
      {"measurement": "Ki", "setting": "[4]", "value": 297, "unit": "nM"}
    ]},
    {"molecule": "O=C(c1cccc2ccccc12)N1CCCN(Cc2ccccc2)CC1", "values": [
      {"measurement": "Ki", "setting": "[3]", "value": 41, "unit": "nM"},
      {"measurement": "inhibition", "setting": "[7]", "value": 9, "unit": "%"},
      {"measurement": "Ki", "setting": "[4]", "value": 187, "unit": "nM"}
    ]},
    {"molecule": "O=C(c1cc2ccccc2o1)N1CCCN(Cc2ccccc2)CC1", "values": [
      {"measurement": "IC50", "setting": "[1]", "value": 15.89, "unit": "µg/mL"},
      {"measurement": "viability at 48 h, 50 µM", "setting": "[9]", "value": 196, "unit": "%"},
      {"measurement": "IC50", "setting": "[2]", "value": 12.71, "unit": "µg/mL"},
      {"measurement": "Ki", "setting": "[3]", "value": 8, "unit": "nM"},
      {"measurement": "viability at 48 h, 50 µM", "setting": "[10]", "value": 127, "unit": "%"},
      {"measurement": "viability at 48 h, 100 µM", "setting": "[11]", "value": 98, "unit": "%"},
      {"measurement": "Ki", "setting": "[4]", "value": 47, "unit": "nM"},
      {"measurement": "viability at 48 h, 100 µM", "setting": "[6]", "value": 127, "unit": "%"},
      {"measurement": "Ki", "setting": "[5]", "value": 1600, "unit": "nM"}
    ]},
    {"molecule": "Cc1ccc(CN2CCCN(C(=O)c3ccco3)CC2)c(C)c1", "values": [
      {"measurement": "Ki", "setting": "[3]", "value": 690, "unit": "nM"},
      {"measurement": "inhibition", "setting": "[7]", "value": 0, "unit": "%"},
      {"measurement": "Ki", "setting": "[4]", "value": 3900, "unit": "nM"}
    ]},
    {"molecule": "O=C1O[C@H]([C@@H](O)CO)C(O)=C1O", "note": "[ASCORBIC ACID]", "values": [
      {"measurement": "IC50", "setting": "[1]", "value": 19.27, "unit": "µg/mL"},
      {"measurement": "IC50", "setting": "[2]", "value": 12.75, "unit": "µg/mL"}
    ]},
    {"molecule": "Cc1ccc(CN2CCCN(C(=O)c3cccc4ccccc34)CC2)c(C)c1", "values": [
      {"measurement": "Ki", "setting": "[3]", "value": 70, "unit": "nM"},
      {"measurement": "Ki", "setting": "[4]", "value": 102, "unit": "nM"},
      {"measurement": "Ki", "setting": "[5]", "value": 79, "unit": "nM"}
    ]},
    {"molecule": "Cc1c(C)c2c(c(C)c1O)CCC(C)(C(=O)O)O2", "note": "(stereo unspecified) [TROLOX]", "values": [
      {"measurement": "IC50", "setting": "[1]", "value": 20.38, "unit": "µg/mL"},
      {"measurement": "IC50", "setting": "[2]", "value": 18.73, "unit": "µg/mL"}
    ]},
    {"molecule": "Cc1ccc(CN2CCCN(C(=O)c3cccs3)CC2)c(C)c1", "values": [
      {"measurement": "Ki", "setting": "[3]", "value": 336, "unit": "nM"},
      {"measurement": "inhibition", "setting": "[7]", "value": 3, "unit": "%"},
      {"measurement": "Ki", "setting": "[4]", "value": 1800, "unit": "nM"}
    ]},
    {"molecule": "Cc1ccc(CN2CCCN(C(=O)c3cc4ccccc4o3)CC2)c(C)c1", "values": [
      {"measurement": "IC50", "setting": "[1]", "value": 18.56, "unit": "µg/mL"},
      {"measurement": "IC50", "setting": "[2]", "value": 10.05, "unit": "µg/mL"},
      {"measurement": "Ki", "setting": "[3]", "value": 20, "unit": "nM"},
      {"measurement": "Activity", "setting": "[12]", "value": "Non-Toxic"},
      {"measurement": "Activity", "setting": "[13]", "value": "Non-Toxic"},
      {"measurement": "Ki", "setting": "[4]", "value": 28, "unit": "nM"},
      {"measurement": "Ki", "setting": "[5]", "value": 59, "unit": "nM"}
    ]},
    {"molecule": "Cc1ccc(CN2CCCN(C(=O)c3ccncc3)CC2)c(C)c1", "values": [
      {"measurement": "Ki", "setting": "[3]", "value": 254, "unit": "nM"},
      {"measurement": "Ki", "setting": "[4]", "value": 2000, "unit": "nM"},
      {"measurement": "Ki", "setting": "[5]", "value": 116, "unit": "nM"}
    ]}
  ]
}
